In ChEMBL document CHEMBL4049456, “Identification of 4-(Aminomethyl)-6-(trifluoromethyl)-2-(phenoxy)pyridine Derivatives as Potent, Selective, and Orally Efficacious Inhibitors of the Copper-Dependent Amine Oxidase, Lysyl Oxidase-Like 2 (LOXL2)” (J Med Chem, 2017):

How the values were obtained:
[1] = target: T1, Diamine oxidase [copper-containing] (Homo sapiens) (UniProt P19801); assay: Inhibition of recombinant human DAO assessed as reduction of H2O2 production from oxidative deamination of DAP at 10 uM preincubated for 2 hrs followed by substrate addition measured every 2 mins for 1 hr by amplex red reagent-based fluorescence assay
T1 sequence (whole entry): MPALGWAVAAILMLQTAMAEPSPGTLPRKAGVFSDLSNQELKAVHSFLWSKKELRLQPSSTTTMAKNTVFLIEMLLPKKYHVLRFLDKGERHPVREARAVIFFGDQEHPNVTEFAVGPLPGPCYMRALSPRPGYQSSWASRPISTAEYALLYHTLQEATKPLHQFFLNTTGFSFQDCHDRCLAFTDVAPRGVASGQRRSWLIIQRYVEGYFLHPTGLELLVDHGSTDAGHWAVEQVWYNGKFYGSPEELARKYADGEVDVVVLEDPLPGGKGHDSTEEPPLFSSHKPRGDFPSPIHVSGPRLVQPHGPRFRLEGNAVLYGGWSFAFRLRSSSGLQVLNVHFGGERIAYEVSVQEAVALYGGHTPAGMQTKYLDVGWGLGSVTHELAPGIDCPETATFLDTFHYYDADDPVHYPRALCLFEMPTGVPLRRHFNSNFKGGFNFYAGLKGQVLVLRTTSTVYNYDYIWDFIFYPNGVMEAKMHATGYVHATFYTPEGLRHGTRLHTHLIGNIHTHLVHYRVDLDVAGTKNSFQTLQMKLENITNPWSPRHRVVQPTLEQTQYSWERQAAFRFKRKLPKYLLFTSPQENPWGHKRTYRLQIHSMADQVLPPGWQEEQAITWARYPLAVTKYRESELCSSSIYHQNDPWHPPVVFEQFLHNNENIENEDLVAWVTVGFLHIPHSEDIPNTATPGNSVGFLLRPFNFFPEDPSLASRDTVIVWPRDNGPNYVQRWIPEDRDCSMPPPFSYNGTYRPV
In short: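 Purified recombinant human DAO was preincubated with compound for 2 h and DAP used as substrate. Percent inhibition was calculated against vehicle and enzyme-free controls.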

MAO-B = target: T2, MAO-B (Homo sapiens, UniProt P27338); assay: Inhibition of recombinant human MAO-B assessed as reduction of H2O2 production from oxidative deamination of benzylamine at 10 uM preincubated for 2 hrs followed by substrate addition; conditions: probe benzylamine
T2 sequence (P27338 whole entry): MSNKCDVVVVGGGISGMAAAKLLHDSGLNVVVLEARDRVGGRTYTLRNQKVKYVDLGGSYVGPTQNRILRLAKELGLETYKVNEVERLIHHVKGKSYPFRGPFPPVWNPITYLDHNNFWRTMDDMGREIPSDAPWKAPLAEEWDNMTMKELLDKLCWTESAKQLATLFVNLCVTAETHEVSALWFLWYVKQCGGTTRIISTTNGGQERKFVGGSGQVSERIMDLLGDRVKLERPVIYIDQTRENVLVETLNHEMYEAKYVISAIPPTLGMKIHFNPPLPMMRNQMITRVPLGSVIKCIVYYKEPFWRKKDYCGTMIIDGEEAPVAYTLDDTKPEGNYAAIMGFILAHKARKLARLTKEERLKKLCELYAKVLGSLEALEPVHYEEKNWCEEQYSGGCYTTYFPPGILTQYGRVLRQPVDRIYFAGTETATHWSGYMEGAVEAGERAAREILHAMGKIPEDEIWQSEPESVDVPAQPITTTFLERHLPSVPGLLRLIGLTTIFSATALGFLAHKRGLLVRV
In short: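 Purified recombinant human MAO-A (tyramine substrate) or MAO-B (benzylamine substrate) was preincubated with compound for 2 h. Percent inhibition was calculated against vehicle and enzyme-free controls.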

Mus musculus = assay: Toxicity in C57BL/6 mouse assessed as mortality at 3 to 60 mg/kg, po qd administered 15 days starting 1 day prior to bleomycin instillation; assay type: organism-based; conditions: in vivo
In short: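 Male C57BL/6 mice, 6 to 7 weeks old. Lung fibrosis induced by a single oropharyngeal bleomycin dose (1.5 U/kg). Compound given orally once daily at 3, 10, 30 or 60 mg/kg for 15 days, starting 1 day before bleomycin. Mortality and body weight loss monitored; lungs taken at day 14 post-bleomycin.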

Lysyl oxidase homolog 2 = target: T3, Lysyl oxidase homolog 2 (Homo sapiens, UniProt Q9Y4K0); assay: Inhibition of human LOXL2 expressed in CHO cells assessed as reduction of H2O2 production from oxidative deamination of DAP preincubated for 2 hrs followed by substrate addition in presence of 0.1% BSA measured every 2 mins for 1 hr by amplex red reagent-based fluorescence assay; assay type: cell-based
T3 sequence (Q9Y4K0 whole entry): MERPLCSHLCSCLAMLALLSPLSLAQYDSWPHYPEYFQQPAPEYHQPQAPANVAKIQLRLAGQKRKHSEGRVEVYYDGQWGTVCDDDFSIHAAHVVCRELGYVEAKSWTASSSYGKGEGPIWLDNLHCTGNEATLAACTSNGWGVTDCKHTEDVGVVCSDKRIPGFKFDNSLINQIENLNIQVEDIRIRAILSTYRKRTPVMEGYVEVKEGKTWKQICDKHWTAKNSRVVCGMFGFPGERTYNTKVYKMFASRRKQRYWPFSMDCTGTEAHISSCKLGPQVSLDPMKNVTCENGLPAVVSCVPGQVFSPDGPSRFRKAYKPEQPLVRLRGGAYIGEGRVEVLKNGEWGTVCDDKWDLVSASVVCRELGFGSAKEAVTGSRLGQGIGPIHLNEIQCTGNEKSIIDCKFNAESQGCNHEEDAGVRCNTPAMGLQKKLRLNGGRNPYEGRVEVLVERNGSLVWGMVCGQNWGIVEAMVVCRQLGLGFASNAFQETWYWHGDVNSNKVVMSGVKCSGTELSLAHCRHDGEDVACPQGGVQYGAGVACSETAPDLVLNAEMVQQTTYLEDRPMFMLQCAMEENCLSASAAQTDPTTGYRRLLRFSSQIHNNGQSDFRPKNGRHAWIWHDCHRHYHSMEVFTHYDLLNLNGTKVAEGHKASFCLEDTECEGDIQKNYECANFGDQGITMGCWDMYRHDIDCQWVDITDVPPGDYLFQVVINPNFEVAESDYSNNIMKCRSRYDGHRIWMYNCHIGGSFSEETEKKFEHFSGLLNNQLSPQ

With `Cl.NCc1cc(Oc2cccc(C(=O)N3C[C@@H](O)[C@H](F)C3)c2)nc(C(F)(F)F)c1` (racemic) the inhibition [1] was less than 10%, the inhibition at 2 h, 10 µM (MAO-B) was less than 10% and the Activity (Mus musculus) was “Non-Toxic”. For the same molecule, the IC50 (Lysyl oxidase homolog 2) was 100 nM.
